Laboratory results reported in ChEMBL document CHEMBL1938366, “Synthesis and biological activity of novel barbituric and thiobarbituric acid derivatives against non-alcoholic fatty liver disease” (Eur J Med Chem, 2011).
The source made the active and inactive calls. The rule behind the calls is not given here.

Columns and labels:
[1] = system: Rattus norvegicus; experiment: Hepatoprotective activity against high fat/high calorie diet-induced non-alcoholic fatty liver disease in Wistar rat assessed as decreased LDL cholesterol levels at 50 mg/kg, po qd for 4 weeks by radioimmunoassay (reference value: 0.97 +/- 0.31 mM); type: functional
[2] = system: Rattus norvegicus; experiment: Hepatoprotective activity against high fat/high calorie diet induced NAFLD in Wistar rat assessed as restoration of liver cells at 50 mg/kg, po qd for 4 weeks by oil red O and H & E staining; type: functional, organism-based; set-up: dose 50 mg/kg
Method in brief: (§1)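 Male Wistar rats on a high-fat/high-calorie diet were given compound orally at 50 mg/kg once daily for 4 weeks, suspended in Tween 80 and 5% saline. Liver sections were then stained with Oil Red O and H&E and compared against normal-diet and untreated diet-model rats.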

[3] = system: Rattus norvegicus; experiment: Toxicity in high fat/high calorie diet-induced non-alcoholic fatty liver disease Wistar rat model assessed as abnormal behavioral at 50 mg/kg, po qd for 4 weeks; type: organism-based; set-up: dose 50 mg/kg, route oral; conditions: in vivo, 672 h
[4] = system: Rattus norvegicus; experiment: Hepatoprotective activity against high fat/high calorie diet-induced non-alcoholic fatty liver disease in Wistar rat assessed as decrease in liver/body weight ratio at 50 mg/kg, po qd for 4 weeks (reference value: 4.95 %); type: functional; set-up: scale not given: the % may be the effect or the level left
[5] = system: Rattus norvegicus; experiment: Hepatoprotective activity against high fat/high calorie diet-induced non-alcoholic fatty liver disease in Wistar rat assessed as decreased liver weight at 50 mg/kg, po qd for 4 weeks (reference value: 21.4 +/- 3.1 g); type: functional
[6] = system: Rattus norvegicus; experiment: Hepatoprotective activity against high fat/high calorie diet-induced non-alcoholic fatty liver disease in Wistar rat assessed as serum leptin levels at 50 mg/kg, po qd for 4 weeks (reference value: 7.59 +/- 2.36 ng/ml); type: functional
[7] = system: 3T3-L1; experiment: Cytotoxicity against mouse 3T3L1 cells assessed as glucose consumption at 10 uM by MTT assay; type: cell-based; conditions: 3t3-l1, 10 µM
[8] = system: Rattus norvegicus; experiment: Hepatoprotective activity against high fat/high calorie diet-induced non-alcoholic fatty liver disease in Wistar rat assessed as decreased body weight at 50 mg/kg, po qd for 4 weeks (reference value: 431 +/- 19.4 g); type: functional
[9] = system: Rattus norvegicus; experiment: Hepatoprotective activity against high fat/high calorie diet-induced non-alcoholic fatty liver disease in Wistar rat assessed as decreased triglyceride levels at 50 mg/kg, po qd for 4 weeks by radioimmunoassay (reference value: 2.38 +/- 1.20 mM); type: functional
[10] = system: 3T3-L1; experiment: Induction of adipogenesis in mouse 3T3L1 cells assessed as decrease of leptin level at 10 uM after 24 hrs (reference value: 3089.21 +/- 33.37 pg/ml); type: functional
[11] = system: 3T3-L1; experiment: Induction of adipogenesis in mouse 3T3L1 cells assessed as increase of adiponectin level at 10 uM after 8 to 12 days (reference value: 843.78 +/- 20.61 ng/ml); type: functional
[12] = system: Rattus norvegicus; experiment: Hepatoprotective activity against high fat/high calorie diet-induced non-alcoholic fatty liver disease in Wistar rat assessed as decreased ALT levels at 50 mg/kg, po qd for 4 weeks (reference value: 47.52 +/- 4.98 u/l); type: functional
[13] = system: Rattus norvegicus; experiment: Hepatoprotective activity against high fat/high calorie diet-induced non-alcoholic fatty liver disease in Wistar rat assessed as decreased FBS at 50 mg/kg, po qd for 4 weeks by radioimmunoassay (reference value: 9.23 +/- […] mM); type: functional
[14] = system: Rattus norvegicus; experiment: Hepatoprotective activity against high fat/high calorie diet-induced non-alcoholic fatty liver disease in Wistar rat assessed as decreased HDL cholesterol levels at 50 mg/kg, po qd for 4 weeks by radioimmunoassay (reference value: 1.20 +/- 0.43 mM); type: functional
[15] = system: Rattus norvegicus; experiment: Hepatoprotective activity against high fat/high calorie diet-induced non-alcoholic fatty liver disease in Wistar rat assessed as decreased visceral fat assessed per 100 gram of body weight at 50 mg/kg, po qd for 4 weeks (reference value: 4.95 +/- 0.95 g/100g BW); type: functional
[16] = system: 3T3-L1; experiment: Induction of adipogenesis in mouse 3T3L1 cells assessed as increase of adiponectin expression at 10 uM after 8 to 12 days relative to control; type: functional
[17] = system: Rattus norvegicus; experiment: Hepatoprotective activity against high fat/high calorie diet-induced non-alcoholic fatty liver disease in Wistar rat assessed as serum adiponectin levels at 50 mg/kg, po qd for 4 weeks (reference value: 10.49 +/- 2.59 ng/ml); type: functional
[18] = system: Rattus norvegicus; experiment: Toxicity in high fat/high calorie diet-induced non-alcoholic fatty liver disease Wistar rat model assessed as physiological signs of toxicity at 50 mg/kg, po qd for 4 weeks; type: organism-based; set-up: dose 50 mg/kg, route oral; conditions: in vivo, 672 h
[19] = system: Rattus norvegicus; experiment: Hepatoprotective activity against high fat/high calorie diet-induced non-alcoholic fatty liver disease in Wistar rat assessed as HOMA-IR levels at 50 mg/kg, po qd for 4 weeks (reference value: 15.31 +/- 0.22); type: functional
[20] = system: Rattus norvegicus; experiment: Hepatoprotective activity against high fat/high calorie diet-induced non-alcoholic fatty liver disease in Wistar rat assessed as reduction of fat accumulation in liver cells at 50 mg/kg, po qd for 4 weeks by oil red O and H & E staining; type: functional, organism-based; set-up: dose 50 mg/kg; method in brief: as §1
[21] = system: Rattus norvegicus; experiment: Hepatoprotective activity against high fat/high calorie diet-induced non-alcoholic fatty liver disease in Wistar rat assessed as insulin at 50 mg/kg, po qd for 4 weeks (reference value: 36.32 +/- 2.97 uU/ml); type: functional
[22] = system: HepG2; experiment: Cytotoxicity against human HepG2 cells assessed as glucose consumption at 10 uM by MTT assay in presence of insulin; type: cell-based; conditions: hepg2, 10 µM
Method in brief: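 HepG2 cells; glucose consumption measured with insulin co-present at 0.1 µM. Full procedure given in supplementary data (S3).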

[23] = system: HepG2; experiment: Cytotoxicity against human HepG2 cells assessed as glucose consumption at 10 uM by MTT assay; type: cell-based; conditions: hepg2, 10 µM

| Structure (SMILES) | Activity [7] | Activity [10] | Activity [11] | Activity [16] | further results |
| --- | --- | --- | --- | --- | --- |
| O=C(COc1ccc(C=C2C(=O)NC(=O)NC2=O)cc1)Nc1ccccn1 | Non-toxic | 1271.98 pg/mL | 1639.61 ng/mL | 180.32% | Activity [1]: 0.18 mM; Activity [2]: Active; Activity [3]: Non-toxic; Activity [4]: 4.34%; Activity [5]: 16 g; Activity [6]: 6 ng/mL; Activity [8]: 360.5 g; Activity [9]: 1.02 mM; Activity [12]: 33.06 U/L; Activity [13]: 4.73 mM; Activity [14]: 1.11 mM; Activity [15]: 3.98 g; Activity [17]: 12.53 µg/mL; Activity [18]: Non-toxic; Activity [19]: 7.03; Activity [20]: Active; Activity [21]: 33.43 uU/ml |
| CN(CCOc1ccc(CC2SC(=O)NC2=O)cc1)c1ccccn1 (stereo not drawn) [ROSIGLITAZONE] | – | 1773.67 pg/mL | 1324.73 ng/mL | 157.31% | Activity [22]: 29.41%; Activity [23]: 15.58% |
| O=C(COc1ccc(C=C2C(=O)NC(=O)NC2=O)cc1)Nc1ccccc1 | Non-toxic | 1856.32 pg/mL | 1111.73 ng/mL | 135.18% | – |
| O=C(COc1ccc(C=C2C(=O)NC(=O)NC2=O)cc1)Nc1ccc(F)c(F)c1 | Non-toxic | 1571.98 pg/mL | 1322.02 ng/mL | 143.8% | – |
| Cc1ccc(NC(=O)COc2ccc(C=C3C(=O)NC(=S)NC3=O)cc2)nc1 | Non-toxic | 1514.81 pg/mL | 1239.44 ng/mL | 146.94% | – |
